Results gathered from unrelated publications.
Each line is one published result; the experiments were not run side by side.
Target: Mitogen-activated protein kinase 3 (MAPK3, Homo sapiens, UniProt P27361)

O=C1NC(=O)c2cc(Nc3ccc(F)cc3)c(Nc3ccc(F)cc3)cc21 has a remaining signal of 86.1% (cell-free assay; 0.5 µM).
For Oc1cccc(-c2nc(N3CCOCC3)c3oc4ncccc4c3n2)c1, the remaining activity was 112% (enzyme activity, inhibitor; 10 µM).
FC(F)(F)Oc1cccc(-c2cnc3ccc(-c4ccncc4)nn23)c1 gave an activity vs control of 82% (enzyme activity, inhibitor, radiometric; 5 µM).
Cn1c2c(c3ccc(Cl)c(Cl)c31)C(C#N)C1(CCNCC1)NC2=O (racemic) has a ΔTm of 0.5 °C (thermal stability, DSF; 10 µM).
The remaining signal of Cc1ccc(NC(=O)c2ccc(CN3CCN(C)CC3)cc2)cc1Nc1nc(-c2cccnc2)cs1 is reported as 103% (cell-free assay; 0.5 µM).
The remaining binding of CN(c1ccnc(CNc2nc(Nc3ccc4c(c3)CC(=O)N4)ncc2C(F)(F)F)n1)S(C)(=O)=O is reported as 96% (cell-free assay, competition with immobilised ligand; 1 µM).
With c1nc2c(Nc3ccc4c(c3)OCCO4)nc(Nc3ccc4c(c3)OCCO4)nc2[nH]1 the activity vs control was 94% (enzyme activity, inhibitor; 10 µM).
The inhibition of COc1cc2ncnc(Nc3ccc(Oc4ccccc4)cc3C)c2cc1OC is reported as 5% (enzyme activity, inhibitor; 1 µM).
The ΔTm of CCN1CCC2(CC1)NC(=O)c1c(c3ccc(Cl)c(Cl)c3n1C)C2C#N (racemic) is reported as 0 °C (thermal stability, DSF; 10 µM).
N#CC(c1ccnc(NCCc2cccnc2)n1)c1nc2ccccc2s1 (stereo not shown) has a remaining activity of 99.4% (enzyme activity, inhibitor; 0.5 µM).
CCN1CCN(Cc2ccc(NC(=O)c3ccc(C)c(Oc4ccnc5[nH]ccc45)c3)cc2C(F)(F)F)CC1 has an inhibition of -24.5% (target engagement in cells, inhibitor, chemoproteomics; A-375; 50 nM).
Cn1c2c(c3ccc(Cl)c(Cl)c31)C(C#N)C1(CCOCC1)NC2=O (stereo not shown) has a ΔTm of 0.1 °C (thermal stability, DSF; 10 µM).
C[C@H](c1ccc(F)cc1)N(Cc1cccc(C(=O)O)c1)C(=O)c1cnc2ccccc2c1 has a remaining binding of 100% (cell-free assay, competition with immobilised ligand; 1 µM).
Cc1sc(C(=O)NC2COC2)cc1-n1cc(NC(=O)Nc2c(F)cccc2Cl)cn1 has a remaining activity of 107% (enzyme activity, inhibitor; 10 µM).
With Cc1cc(NC(=O)c2cccc(S(F)(F)(F)(F)F)c2)cc(-n2ccn3nc(-c4cccnc4)cc23)c1 the remaining binding was 86.8% (cell-free assay, competition with immobilised ligand; 1 µM).
For CC(C)(C)c1nc(-c2cccc(NS(=O)(=O)c3c(F)cccc3F)c2F)c(-c2ccnc(N)n2)s1, the remaining activity was 92% (enzyme activity, inhibitor, radiometric; 1 µM).
Cc1ccc(C(=O)Nc2ccc(CN3CCN(C)CC3)c(C(F)(F)F)c2)cc1C#Cc1cnc2cccnn12 has a remaining activity of 100% (enzyme activity, inhibitor; 23.5 nM).
CC/C(=N\NC(=O)NCc1cccc(O)c1)c1ccc(O)c(C)c1O has an inhibition of -2.7% (enzyme activity, inhibitor; 0.1 µM).
For O=C(NC[C@@H]1[C@H]2CN(C(=O)OCc3cc(C(F)(F)F)cc(C(F)(F)F)c3)C[C@@H]12)c1ccc2[nH]nnc2c1, the remaining binding was 100% (cell-free assay, competition with immobilised ligand; 1 µM).
With COc1cc(Nc2cnc(C#N)c(O[C@H](C)CN(C)C)n2)ncc1-c1cnn(C)c1 the remaining activity was 96% (enzyme activity, inhibitor, radiometric; 1 µM).
CNC(=O)c1cc(Oc2ccc(NC(=O)Nc3ccc(Cl)c(C(F)(F)F)c3)cc2)ccn1 gave a remaining signal of 105% (cell-free assay; 0.5 µM).
For Cn1c2c(c3ccc(Cl)c(Cl)c31)C(C#N)C1(CCCC1)NC2=O (stereo not shown), the ΔTm was -0.2 °C (thermal stability, DSF; 10 µM).
With O=C1C(Cl)=C(N2C(=O)CCC2=O)C(=O)c2ccccc21 the remaining activity was 99.3% (enzyme activity, inhibitor; 0.5 µM).
With Cn1c(=O)n(-c2ccc(C(C)(C)C#N)cc2)c2c3cc(-c4cnc5ccccc5c4)ccc3ncc21 the remaining activity was 106% (enzyme activity, inhibitor; 10 µM).
CC1(C)NC(=O)c2[nH]c3c(Cl)c(Cl)ccc3c2C1C#N (stereo not shown) gave a ΔTm of 0.2 °C (thermal stability, DSF; 10 µM).
The inhibition of CCN1CCN(Cc2ccc(NC(=O)c3ccc(C)c(/C=C/c4cnc5[nH]ccc5c4OC)c3)cc2C(F)(F)F)CC1 is reported as -26.3% (target engagement in cells, inhibitor, chemoproteomics; A-375; 5 µM).
O=C(Nc1cccnn1)N1CCC(=Cc2cccc(Oc3ccc(C(F)(F)F)cn3)c2)CC1 gave a remaining binding of 100% (cell-free assay, competition with immobilised ligand; 1 µM).
Nc1nc(Nc2ccccc2)sc1C(=O)c1c(F)cccc1F has a remaining activity of 72% (enzyme activity, inhibitor; 10 µM).
Cn1nc(C(=O)NCc2ccc(C(=O)O)cc2)cc1-c1ccc2[nH]ccc2c1 has a remaining binding of 94% (cell-free assay, competition with immobilised ligand; 0.1 µM).
The activity vs control of COc1cc(/C=C/C(=O)CC(=O)/C=C/c2ccc(O)c(OC)c2)ccc1O is reported as 94% (enzyme activity, inhibitor; 1 µM).
Cn1c2c(c3ccccc31)C(C#N)C(C)(C)NC2=O (stereo not shown) gave a ΔTm of -0.4 °C (thermal stability, DSF; 10 µM).
For Cc1cc(-n2nc(Cc3cc(F)cc(C(F)(F)F)c3)nc2C)ccc1C(N)=O, the remaining binding was 100% (cell-free assay, competition with immobilised ligand; 1 µM).
With Cn1c2c(Cl)c(Cl)ccc2c2cc(N)[nH]c(=O)c21 the ΔTm was -0.4 °C (thermal stability, DSF; 10 µM).
The remaining binding of Cc1nc(N2CC[C@@H](O)C2)ncc1-c1cc(C(F)(F)F)cc2[nH]ncc12 is reported as 100% (binding, competition with immobilised ligand; 1 µM).
